This is an account of results in ChEMBL document CHEMBL4425151, “Design, Synthesis, and Initial Evaluation of Affinity-Based Small-Molecule Probes for Fluorescent Visualization and Specific Detection of Keap1” (J Med Chem, 2016).

pEC50, pIC50, pKd: −log10 of the molar value. Activity calls are given as the source filed them. The calls are words filed in the database; no cut-off is given here.

Assay [1] has as its target T1, Kelch-like ECH-associated protein 1 (Homo sapiens, UniProt Q14145). As to the kind of experiment: Inhibition of FITC-labeled 9-mer Nrf2 peptide amide binding to human KEAP1 kelch domain (322 to 609 residues) expressed in Escherichia coli Arctic(DE3) cells incubated for 30 mins by fluorescence polarization assay.
For assay [2], the target named is T1, Kelch-like ECH-associated protein 1. The experiment in a line: Binding affinity to human KEAP1 kelch domain (322 to 609 residues) expressed in Escherichia coli Arctic(DE3) cells at 0.05 mM by isothermal titration calorimetry. The procedure, abridged:
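ITC at 25 °C. Lyophilized Keap1 Kelch domain and the FITC probe both dissolved in 10 mM HEPES pH 7.4. Nineteen 2 µL injections of 0.05 mM probe, 2.5 min apart, stirred at 750 rpm, into cell holding 0.005 mM Kelch domain. Kd obtained from a 1:1 binding model fit.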

Assay [3] shares this target. The experiment in a line: Binding affinity to KEAP1 kelch domain in nucleus of human NCM460 cells at 10 uM after 10 hrs by DAPI staining based confocal microscopic analysis. Format: cell-based. The procedure, abridged: (§1)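 NCM460 colonic cells exposed to the FITC probe at 10 µM for 10 h, then fixed. Keap1 primary antibody applied overnight at 4 °C, then Alexa Fluor-labelled goat anti-rabbit secondary for 1 h at 37 °C. Nuclei stained with DAPI. Imaged by laser scanning confocal microscopy at excitation 570 and 340 nm for co-localization. Three separate experiments.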

The target is the same in assay [4]. The experiment in a line: Binding affinity to KEAP1 kelch domain in cytoplasm of human NCM460 cells at 10 uM after 10 hrs by DAPI staining based confocal microscopic analysis. The class given is cell-based. The essentials:
as §1

Assay [5] has the same target. As to the kind of experiment: Binding affinity to KEAP1 kelch domain in human NCM460 cells after 2 hrs by Western blot based affinity pulldown assay. The class given is cell-based. The essentials:
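Streptavidin magnetic beads loaded with the biotin probe (50 µg/100 µL), 30 min at 4 °C, then free sites blocked with biotin. Beads incubated with NCM460 colonic cell lysate for 2 h at 4 °C with rotation and washed with TBS. Bound protein eluted in buffer with 2% SDS at 95 °C for 5 min. Analysed by SDS-PAGE and western blot with anti-Keap1 antibody.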

Assay [6] shares this target. The experiment in a line: Binding affinity to human KEAP1 kelch domain (322 to 609 residues) expressed in Escherichia coli Arctic(DE3) cells by biolayer interferometry method. The essentials: (§2)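 Biotinylated probe immobilized on super streptavidin biosensor tips. Sequence: baseline, loading, second baseline, Keap1 Kelch domain association (kon), then dissociation (koff). Six Keap1 concentrations tested, all at 30 °C. Kinetic constants fitted from the sensorgrams, and Kd taken as koff/kon.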

Assay [7] has the same target. As to the kind of experiment: Binding affinity to human KEAP1 kelch domain (322 to 609 residues) expressed in Escherichia coli Arctic(DE3) cells assessed as association constant by biolayer interferometry method. The essentials: as §2
Assay [8] has the same target. As to the kind of experiment: Binding affinity to human KEAP1 kelch domain (322 to 609 residues) expressed in Escherichia coli Arctic(DE3) cells assessed as dissociation constant by biolayer interferometry method. The procedure, abridged:
as §2

T1 sequence (Q14145 whole entry, the tested form may be a part): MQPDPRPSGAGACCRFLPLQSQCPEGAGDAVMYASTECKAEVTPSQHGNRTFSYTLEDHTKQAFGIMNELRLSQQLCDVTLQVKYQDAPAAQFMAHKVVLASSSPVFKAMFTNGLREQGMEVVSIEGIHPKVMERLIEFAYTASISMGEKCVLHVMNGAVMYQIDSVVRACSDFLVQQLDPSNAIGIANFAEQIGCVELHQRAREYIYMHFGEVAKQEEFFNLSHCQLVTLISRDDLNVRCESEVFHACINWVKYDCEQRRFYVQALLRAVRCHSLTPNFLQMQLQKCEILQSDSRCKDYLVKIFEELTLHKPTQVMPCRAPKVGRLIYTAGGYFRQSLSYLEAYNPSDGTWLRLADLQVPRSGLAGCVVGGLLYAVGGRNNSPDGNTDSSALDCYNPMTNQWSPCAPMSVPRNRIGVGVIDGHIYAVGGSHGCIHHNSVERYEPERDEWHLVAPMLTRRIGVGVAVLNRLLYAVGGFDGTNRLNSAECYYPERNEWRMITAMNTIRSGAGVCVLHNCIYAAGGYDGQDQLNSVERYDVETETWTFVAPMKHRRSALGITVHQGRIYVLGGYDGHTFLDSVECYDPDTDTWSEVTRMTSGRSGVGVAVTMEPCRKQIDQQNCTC

Compound `COc1ccc(S(=O)(=O)N(CC(=O)O)c2ccc(N(CC(=O)O)S(=O)(=O)c3ccc(NC(=O)CCCC(=O)NCCNC(=S)Nc4ccc5c(c4)C(=O)OC54c5ccc(O)cc5Oc5cc(O)ccc54)cc3)c3ccccc23)cc1` showed a pEC50 in assay [1] of 7.83. The compound also had a pKd in assay [2] of 7.54. Besides, the outcome in assay [3] and in assay [4] was Active.

Take `COc1ccc(S(=O)(=O)N(CC(=O)O)c2ccc(N(CC(=O)O)S(=O)(=O)c3ccc(NC(=O)CCCC(=O)NCCN)cc3)c3ccccc23)cc1`: the negative-log IC50 (pIC50) in assay [1] was 7.51.

With `COc1ccc(S(=O)(=O)N(CC(=O)O)c2ccc(N(CC(=O)O)S(=O)(=O)c3ccc(NC(=O)CCCC(=O)NCCNC(=O)CCCC[C@@H]4SC[C@@H]5NC(=O)N[C@@H]54)cc3)c3ccccc23)cc1`, the outcome in assay [5] was Active. Besides, the negative-log IC50 (pIC50) in assay [1] is 7.13. Besides, in assay [6], the Activity entry is “Dose-dependent effect” and the pKd was 7.67. In assay [7], the K was 6.24 ×10⁴ /M/s. Besides, the K in assay [8] was found to be 1.35 ×10⁻³ /s.
